Our source for the GI50 values is ChEMBL document CHEMBL1149450, “Synthesis and cytotoxic evaluation of new derivatives of the marine alkaloid variolin B” (2006).

Holding throughout (type): functional
One experiment deals with A549. Briefly: Inhibition of growth against A549 cells after 72 hrs exposure. To be noted: Homo sapiens, A549, 72 h. An outline of the steps:
(§1)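 Human tumour cells seeded at 5 × 10^3 per well in RPMI and allowed to attach for 18 h in drug-free medium. Compounds added in DMSO:H2O (3:7) for 72 h of continuous exposure. Cells fixed with cold TCA (60 min, 4 °C), stained with 0.4% SRB in 1% acetic acid (10 min, RT), and bound dye solubilised in Tris. OD read at 490 nm. GI50 calculated from 100 × [(T − T0)/(C − T0)] = 50, using control, test and time-zero ODs.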

Experiment [1] concerns HeLa. As to the kind of experiment: Inhibition of growth against HeLa cells after 72 hrs exposure. To be noted: Homo sapiens. An outline of the steps:
as §1

Experiment [2] deals with HeLa. Briefly: Inhibition of growth against HeLa-Apl cells after 72 hrs exposure. Conditions: Homo sapiens. An outline of the steps: as §1
A further experiment relates to PANC-1. As to the kind of experiment: Inhibition of growth against PANC1 cells after 72 hrs exposure. To be noted: Homo sapiens, PANC-1, 72 h. An outline of the steps: as §1
For experiment [3], the system named is LoVo. As to the kind of experiment: Inhibition of growth against LoVo-Dox cells after 72 hrs exposure. Conditions: Homo sapiens. In a few lines: as §1
The test system of the next experiment is SK-BR-3. As to the kind of experiment: Inhibition of growth against SKBR3 cells after 72 hrs exposure. To be noted: Homo sapiens, SK-BR-3, 72 h. In a few lines:
as §1

In another experiment the test system is K562. As to the kind of experiment: Inhibition of growth against K562 cells after 72 hrs exposure. To be noted: Homo sapiens, K562, 72 h. An outline of the steps:
as §1

In another experiment the test system is SK-MEL-28. Briefly: Inhibition of growth against MEL28 cells after 72 hrs exposure. Conditions: Homo sapiens, SK-MEL-28, 72 h. An outline of the steps:
as §1

The next experiment deals with LNCaP. Briefly: Inhibition of growth against LnCAP cells after 72 hrs exposure. To be noted: Homo sapiens. An outline of the steps: as §1
The test system of experiment [4] is IGROV-1. As to the kind of experiment: Inhibition of growth against IGROV cells after 72 hrs exposure. To be noted: Homo sapiens, IGROV-1, 72 h. In a few lines: as §1
In experiment [5] the test system is LoVo. Briefly: Inhibition of growth against LoVo cells after 72 hrs exposure. To be noted: Homo sapiens. In a few lines:
as §1

The subject of a further experiment is DU-145. As to the kind of experiment: Inhibition of growth against DU145 cells after 72 hrs exposure. Conditions: Homo sapiens, DU-145, 72 h. In a few lines:
as §1

Experiment [6] has as its system IGROV-1. Briefly: Inhibition of growth against IGROV-ET cells after 72 hrs exposure. To be noted: Homo sapiens, IGROV-1, 72 h. In a few lines: as §1
A further experiment has as its system HT-29. Briefly: Inhibition of growth against HT29 cells after 72 hrs exposure. To be noted: Homo sapiens, HT-29, 72 h. An outline of the steps:
as §1

The test system of the next experiment is SK-OV-3. As to the kind of experiment: Inhibition of growth against SKOV3 cells after 72 hrs exposure. To be noted: Homo sapiens, SK-OV-3, 72 h. An outline of the steps: as §1
For the next experiment, the system named is HMEC. Briefly: Inhibition of growth against HMEC1 cells after 72 hrs exposure. Conditions: Homo sapiens. In a few lines: as §1

For orientation: GI50 means the concentration at which growth is held to half of that of the control. The low end stands for more potent growth inhibition, the high end for less potent growth inhibition. With `Nc1nccc(-c2cc3c(-c4ccnc(N)n4)c4c(O)ccnc4n3c(N)n2)n1`, the GI50 in the experiment with A549 came to 26.9 µM; with HeLa [1], 26.9 µM; in the experiment on HeLa [2], 26.9 µM; in the experiment on PANC-1 it was 26.9 µM; in the experiment on LoVo [3] it was 26.9 µM; in the experiment on SK-BR-3, 14.8 µM. In addition, the 50% growth inhibitory concentration (GI50) with K562, in the experiment with SK-MEL-28, in the experiment on LNCaP, with IGROV-1 [4], in the experiment with LoVo [5] and in the experiment on DU-145 was 26.9 µM each time. For the same molecule, the GI50 in the experiment with IGROV-1 [6] and in the experiment on HT-29 was 26.9 µM each time.
`COc1ccnc2c1cc1cc(-c3ccnc(N)n3)nc(NCc3ccccc3)n12`: the GI50 in the experiment on A549 worked out at 25.2 µM; in the experiment with SK-OV-3, 25.2 µM; in the experiment on PANC-1, 25.2 µM; with LoVo [3] it was 11 µM; in the experiment on SK-BR-3 it was 25.2 µM; in the experiment with K562 it was 25.2 µM. The GI50 amounted to 25.2 µM with SK-MEL-28; 16 µM in the experiment on LNCaP; 15.1 µM with IGROV-1 [4]; 14.4 µM in the experiment with LoVo [5]; 25.2 µM with DU-145; 15 µM in the experiment with HMEC. The GI50 in the experiment on IGROV-1 [6] and in the experiment with HT-29 was 25.2 µM in each case.
In the case of `Nc1nccc(-c2cc3cc4c(O)ccnc4n3c(NCc3ccccc3)n2)n1`, the GI50 in the experiment with A549 stood at 14.1 µM; in the experiment with SK-OV-3, 19 µM; in the experiment with PANC-1, 26.1 µM; with LoVo [3], 6.76 µM; in the experiment with SK-BR-3, 13.1 µM; in the experiment on K562 it was 26.1 µM. The GI50 came to 24.4 µM in the experiment with SK-MEL-28; 12.9 µM in the experiment on LNCaP; 4.46 µM in the experiment on IGROV-1 [4]; 8.74 µM in the experiment with LoVo [5]; 26.1 µM in the experiment with DU-145; 6.31 µM in the experiment with HMEC. Besides, the concentration for 50% growth inhibition (GI50) is 12.9 µM in the experiment with IGROV-1 [6] and 25.1 µM in the experiment with HT-29.
`CN(C)Cc1cnc2c(c1O)c(-c1ccnc(N)n1)c1cc(-c3ccnc(N)n3)nc(NCc3ccccc3)n12`: the GI50 in the experiment with A549 was determined as 18.7 µM; with HeLa [1], 4.52 µM; in the experiment on HeLa [2], 3.88 µM; with PANC-1 it was 17.7 µM; with LoVo [3] it was 3.05 µM; in the experiment on SK-BR-3 it was 2.79 µM. Moreover, the GI50 in the experiment with K562 is 4.78 µM; with SK-MEL-28 it was 4.12 µM; with LNCaP, 9.13 µM; with IGROV-1 [4], 4.03 µM; in the experiment on LoVo [5], 13.6 µM; with DU-145, 4.74 µM. Also, the GI50 with IGROV-1 [6] was 3.56 µM; in the experiment with HT-29, 18.7 µM.
Consider `COc1ccnc2c1c(-c1ccnc(N)n1)c1cc(-c3ccnc(N)n3)nc(NCc3ccccc3)n12`, for which the GI50 in the experiment on A549 is 21 µM; with HeLa [1], 3.03 µM; in the experiment with HeLa [2], 3.68 µM; in the experiment on PANC-1, 19.9 µM; in the experiment on LoVo [3] it was 21 µM; in the experiment on SK-BR-3, 8.24 µM. Besides, the GI50 amounted to 21 µM in the experiment on K562; 21 µM with SK-MEL-28; 18.6 µM in the experiment on LNCaP; 21 µM in the experiment with IGROV-1 [4]; 21 µM with LoVo [5]; 21 µM in the experiment on DU-145. Moreover, the GI50 in the experiment with IGROV-1 [6] and with HT-29 was 21 µM in each case.
As for `Nc1nccc(-c2cc3c(-c4ccnc(N)n4)c4c(O)ccnc4n3c(NCc3ccccc3)n2)n1`, the GI50 in the experiment with A549, in the experiment on SK-OV-3, with PANC-1, in the experiment with LoVo [3], in the experiment with SK-BR-3 and in the experiment with K562 was 21.7 µM throughout. Also, the GI50 in the experiment with SK-MEL-28, in the experiment on LNCaP, in the experiment with IGROV-1 [4], in the experiment with LoVo [5], in the experiment with DU-145 and with HMEC was 21.7 µM in each case. For the same molecule, the GI50 in the experiment on IGROV-1 [6] stood at 9.9 µM; with HT-29, 21.7 µM.
As for `Nc1nccc(-c2cc3cc4c(O)ccnc4n3c(N)n2)n1` [7-ISOVARIOLIN B], the GI50 is 34.1 µM in the experiment on A549; 6.14 µM in the experiment with HeLa [1]; 8.86 µM in the experiment on HeLa [2]; 21.8 µM in the experiment on PANC-1; 34.1 µM in the experiment on LoVo [3]; 31.9 µM with SK-BR-3. The GI50 with K562 worked out at 9.24 µM; in the experiment on SK-MEL-28, 3.41 µM; in the experiment with LNCaP, 5.28 µM; with IGROV-1 [4] it was 27.9 µM; with LoVo [5] it was 34.1 µM; in the experiment on DU-145, 34.1 µM. The GI50 in the experiment with IGROV-1 [6] stood at 31.9 µM; in the experiment on HT-29 it was 34.1 µM.
For `COc1ccnc2c1c(-c1ccnc(N)n1)c1cc(C(=O)NCCN(C)C)nc(NCc3ccccc3)n12`, the concentration for 50% growth inhibition (GI50) in the experiment on A549 turned out to be 3.38 µM; with SK-OV-3, 0.72 µM; in the experiment with PANC-1, 3.97 µM; with LoVo [3], 3.46 µM; in the experiment on SK-BR-3, 2.13 µM; in the experiment with K562, 3.36 µM. Further, the GI50 in the experiment with SK-MEL-28 was 4.42 µM; in the experiment with LNCaP, 2.37 µM; in the experiment on IGROV-1 [4], 2.8 µM; in the experiment with LoVo [5] it was 3.62 µM; in the experiment on DU-145, 2.38 µM; in the experiment with HMEC, 0.46 µM. The GI50 with IGROV-1 [6] amounted to 2.05 µM; with HT-29 it was 3.44 µM.
Consider `Nc1nccc(-c2c3c(O)ccnc3n3c(N)nccc23)n1` [VARIOLIN B], for which the concentration for 50% growth inhibition (GI50) in the experiment with A549 came to 0.98 µM; in the experiment on SK-OV-3 it was 1.21 µM; in the experiment with PANC-1, 1.68 µM; in the experiment with LoVo [3], 1.02 µM; with SK-BR-3, 0.85 µM; in the experiment on K562, 1.55 µM. For the same molecule, the GI50 in the experiment on SK-MEL-28 amounted to 1.2 µM; with LNCaP, 0.05 µM; in the experiment on IGROV-1 [4], 1.14 µM; with LoVo [5] it was 0.8 µM; with DU-145 it was 0.89 µM; in the experiment on HMEC, 0.27 µM. For the same molecule, the GI50 in the experiment with IGROV-1 [6] stood at 1.28 µM; with HT-29 it was 2.85 µM.
